Source: PubChem (NMMLSC)
In the library only some 2.5% were active in any assay of this set; here they are far more common.
MEKK2wt PB1 HTS: raises or lowers MEK5 binding to wildtype human MEKK2 PB1 domain | bead flow cytometry, Alexa488-MEK5 binding to MEKK2 WT; actives lie on both sides | 290,000 compounds, 1.1% hits | binding response (% of control), % at 10 µM | Q9Y2U5 | AID 1531; in the data active = binding response below about 67% or above about 130%
MEKK2mut PB1 HTS: signal of MEK5 binding to mutant human MEKK2 PB1 domain; bead flow cytometry, Alexa488-MEK5 binding to MEKK2 mutant; percent response, % at 10 µM; 290,000 compounds, 0.35% hits; AID 1530; in the data active = percent response above about 24%, passing the limit was not always enough
Efflux pump inh: antifungal efflux pump inhibition, Nile Red retention; S. cerevisiae Candida pump triplex; inhibition, % at 10 µM; 330,000 compounds, 0.44% hits; AID 485275;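 active = plate passing quality check with inhibition over a set limit, or well fluorescence over plate mean plus 4 SD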;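 note: Nile Red retained in pooled yeast measured as flow cytometry median fluorescence; 0% = buffer negative control and 100% = Enniatin B positive control; higher means more Nile Red kept so more efflux inhibition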
ABCG2 block: inhibitors of human ABCG2 transporter, ABCB1 counter-screen; Q9UNQ0; IgMXP3 cells, JC-1 efflux, flow cytometry; inhibition, % at 6.6 µM; 190,000 compounds, 0.1% hits; AID 1325;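 active = inhibition above 80%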;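 note: 0% = DMSO and 100% = nicardipine control wells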
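test system = two drug-resistant human cell lines, ABCG2 and ABCB1 | amount = 3 million cells/mL final, two lines in 1:1 ratio | reagent = JC-1 transporter substrate | doses = one concentration, 6.6 µM final | incubation = 10 min at 25 °C | signal = flow cytometric JC-1 green MFI at 530 nm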
MEKK3 PB1 HTS: raises or lowers MEK5 binding to the human MEKK3 PB1 domain; Q99759; bead-based flow cytometry, Alexa488-MEK5 binding to MEKK3; actives lie on both sides; 0 = blocked by unlabeled MEK5, 100 = vehicle; binding response (% of control), % at 10 µM; 290,000 compounds, 1.4% hits; AID 1529;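 active = binding response more than 3 SD above or below the average of its plate-row segment, actives on both sides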;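 note: Alexa488 bead fluorescence after subtracting the streptavidin-only scavenger bead signal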
ABCB1 block: inhibitors of human ABCB1 transporter, ABCG2 counter-screen. inhibition, % at 6.6 µM. AID 1326. CCRF-Adr cells, JC-1 efflux, flow cytometry. P08183. 190,000 compounds, 0.067% hits; in the data active = inhibition above about 40%;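 note: 0% = vehicle and 100% = reference inhibitor; higher value means more JC-1 retained so stronger ABCB1 efflux block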
Yeast cmpd fluor: flagged as fluorescent in efflux inhibitor counter-screen; 1,700 compounds, 4% hits; fluorescence ratio to DMSO, % at 10 µM; AID 588517; S. cerevisiae AD/pABC3, compound fluorescence, flow cytometry; shares compounds with Efflux pump inh;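 active = fluorescence ratio to DMSO above its plate's cutoff, the plate mean ratio plus 5 SD, cut at about 210% in these data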;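 note: unstained yeast with no Nile Red so the signal is compound autofluorescence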
Mdr1 pump inh: Candida Mdr1 efflux pump inhibition; 1,700 compounds, 1% hits; S. cerevisiae AD/CaMDR1, Nile Red efflux, flow cytometry; shares compounds with Efflux pump inh; inhibition, % at 10 µM; in the data active = inhibition above about 26%;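 note: 0% = DMSO vehicle and 100% = reference inhibitor; higher means more Nile Red retained so more efflux inhibition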
Cdr2 pump inh: Candida Cdr2 efflux pump inhibition; S. cerevisiae AD/CaCDR2, Nile Red retention, flow cytometry; 1,700 compounds, 4% hits; Nile Red retention ratio vs DMSO, % at 10 µM; shares compounds with Efflux pump inh; in the data active = Nile Red retention ratio vs DMSO above about 190%;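 note: higher ratio means more blocking of Cdr2 efflux of the dye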
CaCdr1 efflux inh: Candida Cdr1 efflux pump inhibition; shares compounds with Efflux pump inh; inhibition, % at 10 µM; S. cerevisiae AD/CaCDR1, Nile Red efflux, flow cytometry; 1,700 compounds, 1% hits;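 active = inhibition above the screen-wide mean plus twice its standard deviation, cut at about 32% in these data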
* = called active by the depositor.

For CCC1OC2(C)OC(=N)C1(C#N)C(C#N)(C#N)C2c1ccccc1 (centres undefined) the results were MEKK2wt PB1 HTS 105, MEKK2mut PB1 HTS -1, Efflux pump inh 0, ABCG2 block 0, MEKK3 PB1 HTS 112 and ABCB1 block 0.
`COc1ccc(-c2nc3ccccc3c(=O)n2CCOc2ccc(C)cc2C)cc1` gave MEKK2wt PB1 HTS 98, MEKK2mut PB1 HTS 9, Efflux pump inh 0.7*, ABCG2 block 19, MEKK3 PB1 HTS 99, ABCB1 block 1, Yeast cmpd fluor 103, Mdr1 pump inh 0, Cdr2 pump inh 112 and CaCdr1 efflux inh 0.
`CCN(CC)S(=O)(=O)c1ccc(N2CCCC2)c(NC(=O)c2ccc(N3CCCC3=O)cc2)c1` gave Efflux pump inh 0.
`O=C(c1ccc(OC2CCN(CCc3ccccc3)CC2)cc1)N1CCCCC1CCCO` (centres undefined) gave MEKK2wt PB1 HTS 114, MEKK2mut PB1 HTS 10, Efflux pump inh 0 and MEKK3 PB1 HTS 98.
For COC(=O)CCCC1=CC2=CC(=O)C(C)(OC(=O)c3cccs3)C(=O)C2=CN1Cc1ccccc1 (centres undefined) the results were MEKK2wt PB1 HTS 93, MEKK2mut PB1 HTS -13, Efflux pump inh 0 and MEKK3 PB1 HTS 85.
Screening Oc1c(Br)cc(Br)cc1/C=N/c1nc2c(s1)CCCC2 returned MEKK2wt PB1 HTS 98, MEKK2mut PB1 HTS 1, Efflux pump inh 0.4*, ABCG2 block 1, MEKK3 PB1 HTS 102, ABCB1 block 0, Yeast cmpd fluor 78, Mdr1 pump inh 0, Cdr2 pump inh 100 and CaCdr1 efflux inh 0.
Screening COc1ccc(CNC(=O)C(=O)NCC2OCCN2S(=O)(=O)c2ccc(OC)cc2)cc1 (centres undefined) returned MEKK2wt PB1 HTS 99, MEKK2mut PB1 HTS 2, Efflux pump inh -1, MEKK3 PB1 HTS 102, Yeast cmpd fluor 101, Mdr1 pump inh 0, Cdr2 pump inh 98 and CaCdr1 efflux inh 0.
Screening COc1ccc(C(c2nnnn2CC2CCCO2)N2CCC(C(N)=O)CC2)cc1 (centres undefined) returned MEKK2wt PB1 HTS 103, MEKK2mut PB1 HTS -2, Efflux pump inh 0, ABCG2 block 0, MEKK3 PB1 HTS 98 and ABCB1 block 1.
`O=c1c2ccccc2nnn1Cc1ccccn1` gave MEKK2wt PB1 HTS 104, MEKK2mut PB1 HTS 3, Efflux pump inh 8.2*, ABCG2 block 3, MEKK3 PB1 HTS 101, ABCB1 block 1, Yeast cmpd fluor 100, Mdr1 pump inh 0, Cdr2 pump inh 98 and CaCdr1 efflux inh 0.
Screening COc1ccc(Cl)cc1NC(=S)N1CCC(c2ccc(C)cc2)C1 (centres undefined) returned MEKK2wt PB1 HTS 103, MEKK2mut PB1 HTS 4, Efflux pump inh 0, ABCG2 block 6, MEKK3 PB1 HTS 106 and ABCB1 block 0.
`CCCCN1C2CCCC1CC(NC(=O)C1CCCCC1)C2` (centres undefined) gave MEKK2wt PB1 HTS 104, MEKK2mut PB1 HTS 3, Efflux pump inh 1, ABCG2 block -2, MEKK3 PB1 HTS 99 and ABCB1 block 0.
`CCOc1ccc(S(=O)(=O)N(C(=O)c2ccco2)c2cc3sc(=O)oc3c3ccccc23)cc1` gave MEKK2wt PB1 HTS 94, MEKK2mut PB1 HTS -3, Efflux pump inh 2.0*, ABCG2 block -2, MEKK3 PB1 HTS 95, ABCB1 block 0, Yeast cmpd fluor 109, Mdr1 pump inh 0, Cdr2 pump inh 108 and CaCdr1 efflux inh 0.
`CCN1CCN(Cc2c3ccccc3cc3ccccc23)CC1` gave MEKK2wt PB1 HTS 115, MEKK2mut PB1 HTS 10, Efflux pump inh 0 and MEKK3 PB1 HTS 105.
Cc1ccc(-c2csc(=S)n2CC(=O)OCC(=O)NC(C)C(C)C)cc1 (centres undefined) was read as MEKK2wt PB1 HTS 91, MEKK2mut PB1 HTS -4, Efflux pump inh 0.7*, ABCG2 block 4, MEKK3 PB1 HTS 81, ABCB1 block 1, Yeast cmpd fluor 91, Mdr1 pump inh 0, Cdr2 pump inh 101 and CaCdr1 efflux inh 0.
CCOc1ccc(CNS(=O)(=O)c2ccc(-c3ccc(=O)[nH]n3)o2)cc1OC was read as MEKK2wt PB1 HTS 97, MEKK2mut PB1 HTS -4, Efflux pump inh 0 and MEKK3 PB1 HTS 94.
`COc1cc(/C=C2\SC(=S)N(NS(=O)(=O)c3ccc(C)cc3)C2=O)ccc1O` gave MEKK2wt PB1 HTS 100, MEKK2mut PB1 HTS 1, Efflux pump inh 0, MEKK3 PB1 HTS 99, Yeast cmpd fluor 117, Mdr1 pump inh 0, Cdr2 pump inh 109 and CaCdr1 efflux inh 0.
COc1ccccc1CC(=O)NC(=O)c1ccccc1O was read as MEKK2wt PB1 HTS 102, MEKK2mut PB1 HTS -4, Efflux pump inh 3.0*, MEKK3 PB1 HTS 107, Yeast cmpd fluor 104, Mdr1 pump inh 0, Cdr2 pump inh 104 and CaCdr1 efflux inh 0.
For COc1cccc(C(=O)N2CCN(C(=O)c3ccc(-c4ccccc4)cc3)CC2)c1OC the results were MEKK2wt PB1 HTS 93, MEKK2mut PB1 HTS -2, Efflux pump inh 0, ABCG2 block 0, MEKK3 PB1 HTS 94 and ABCB1 block 0.
`CCOc1ccc(S(=O)(=O)N2CCN(c3ccccc3OC)CC2)c2cccnc12` gave MEKK2wt PB1 HTS 106, MEKK2mut PB1 HTS 4, Efflux pump inh 0, ABCG2 block 0, MEKK3 PB1 HTS 101 and ABCB1 block 1.
`O=C(COC(=O)c1ccc(Br)o1)NCCCc1ccccc1` gave MEKK2wt PB1 HTS 109, MEKK2mut PB1 HTS 10, Efflux pump inh 0, ABCG2 block 1, MEKK3 PB1 HTS 106 and ABCB1 block 0.
`CSCCC(NS(=O)(=O)c1ccccc1F)C(=O)NCc1ccncc1` (centres undefined) gave Efflux pump inh 0.
